Broadly, the IC50 is the concentration at which inhibition is half-maximal.

Data set [1] concerns MIA PaCa-2. Briefly: Cytotoxicity against human MIAPaCa2 cells incubated for 24 hrs measured after 5 days in presence of complete protease inhibitor cocktail. Type of data set: functional, cell-based. A digest of the protocol: (§1)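 Cells seeded 1000/well, adhered overnight, then serum-free medium with or without plasmin, trypsin, cathepsin B or papain (0.2 U/well), aprotinin (5 µM) or protease inhibitor cocktail (1X). Prodrug 2000–1 nM final, 24 h; then complete medium up to 5 days or control 80% confluence. Formalin fixed, crystal violet, A582; % of control fit to variable-slope sigmoid for IC50.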

Data set [2] can be described thus: Cytotoxicity against human L3.3 cells incubated for 24 hrs measured after 5 day. Type of data set: functional, cell-based. A digest of the protocol:
as §1

Data set [3] deals with MCF7. Briefly: Cytotoxicity against human MCF7 cells incubated for 24 hrs measured after 5 days in presence of 5 uM aprotinin. Type of data set: functional, cell-based. A digest of the protocol:
as §1

Data set [4] is described as follows: Cytotoxicity against human L3.3 cells incubated for 24 hrs measured after 5 days in presence of 0.2 U human plasmin. Type of data set: functional, cell-based. In a few lines: as §1
Data set [5] can be described thus: Cytotoxicity against doxorubicin-resistant human NCI-ADR-RES cells incubated for 24 hrs measured after 5 day. Type of data set: functional, cell-based. A digest of the protocol:
as §1

In data set [6] the test system is MIA PaCa-2. Briefly: Cytotoxicity against human MIAPaCa2 cells incubated for 24 hrs measured after 5 days in presence of 0.2 U papain. Type of data set: functional, cell-based. In a few lines:
as §1

Data set [7] concerns MIA PaCa-2. Briefly: Cytotoxicity against human MIAPaCa2 cells incubated for 24 hrs measured after 5 days in presence of 0.2 U cathepsin B. Type of data set: functional, cell-based. In a few lines:
as §1

Data set [8] deals with MCF7. Briefly: Cytotoxicity against human MCF7 cells incubated for 24 hrs measured after 5 days in presence of 0.2 U plasmin. Type of data set: functional, cell-based. A digest of the protocol: as §1
Data set [9] deals with MCF7. Briefly: Drug uptake in human MCF7 cells increase in compound uptake-induced anthracycline fluorescence in absence of plasmin at 0.5 uM up to 5 hrs by flow cytometry relative to untreated control. Type of data set: ADME, cell-based. To be noted: mcf7, 5 h. In a few lines: (§2)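 MCF-7 or MiaPaCa-2 plated 250,000/well, adhered overnight, switched to serum-free medium with 0.5 µM prodrug alone or plus 0.2 U human plasmin (final) for up to 5 h. Trypsinised cells read by flow cytometry (FL3) for anthracycline fluorescence; mean values expressed as fold over untreated cells.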
In general terms: Flow cytometry measures light scatter and fluorescence of single cells or particles in a stream.

The target of the next data set is T1, Papain (Carica papaya) (UniProt P00784).
T1 sequence (whole entry): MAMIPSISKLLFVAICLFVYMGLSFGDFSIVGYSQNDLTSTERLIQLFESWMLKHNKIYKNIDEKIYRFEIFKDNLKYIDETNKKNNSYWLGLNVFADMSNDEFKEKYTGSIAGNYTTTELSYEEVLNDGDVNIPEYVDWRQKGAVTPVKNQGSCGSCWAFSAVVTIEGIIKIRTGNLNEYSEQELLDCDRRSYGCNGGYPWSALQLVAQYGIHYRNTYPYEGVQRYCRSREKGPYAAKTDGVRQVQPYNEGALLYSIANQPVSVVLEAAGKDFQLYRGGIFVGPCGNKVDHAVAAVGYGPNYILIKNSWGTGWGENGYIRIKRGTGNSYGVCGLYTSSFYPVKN
Kind of data set: Activity of papaya papain assessed as compound hydrolysis measuring enzyme specific activity at 50 uM at pH 6.5 in PBS buffer containing 10 mM N-acetylcysteine by RP-HPLC. In a few lines:
(§3)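 50 µM prodrug incubated at 37 °C with enzyme: trypsin in PBS; papain diluted two-fold in PBS-NAC (PBS + 10 mM N-acetylcysteine), reacted in PBS-NAC pH 6.5. Aliquots quenched in equal volume ethanol, −20 °C ≥2 h, centrifuged; supernatant RP-HPLC at 480 nm for substrate loss and dox gain. Slope of linear fit gives activity; 1 U = 1 µM prodrug hydrolysed per min.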

Data set [10] has as its system MIA PaCa-2. Kind of data set: Drug uptake in human MIAPaCa2 cells increase in compound uptake-induced anthracycline fluorescence in absence of plasmin at 0.5 uM up to 5 hrs by flow cytometry relative to untreated control. Type of data set: ADME, cell-based. To be noted: mia paca-2, 5 h. In a few lines:
as §2

For data set [11], the system named is MCF7. Briefly: Cytotoxicity against human MCF7 cells incubated for 24 hrs measured after 5 days in presence of 0.2 U trypsin. Type of data set: functional, cell-based. A digest of the protocol: as §1
The species entered for the next data set is Bos taurus. Briefly: Activity of bovine trypsin assessed as enzyme specific activity for compound hydrolysis. A digest of the protocol: as §3
In data set [12] the test system is MIA PaCa-2. Briefly: Cytotoxicity against human MIAPaCa2 cells incubated for 24 hrs measured after 5 days in presence of 0.2 U plasmin. Type of data set: functional, cell-based. A digest of the protocol: as §1
Data set [13] deals with MCF7. Kind of data set: Cytotoxicity against human MCF7 cells incubated for 24 hrs measured after 5 days in presence of 0.2 U papain. Type of data set: functional, cell-based. A digest of the protocol: as §1

With `COc1cccc2c1C(=O)c1c(O)c3c(c(O)c1C2=O)C[C@@](O)(C(=O)CO)C[C@@H]3O[C@H]1C[C@H]2[C@H](OCN2C(=O)OCc2ccc(NC(=O)[C@H](CCCCN)NC(=O)[C@H](Cc3ccccc3)NC(=O)[C@@H](C)NC(=O)CNC(C)=O)cc2)[C@H](C)O1.O=P(O)(O)O`, the IC50 in the data set with MIA PaCa-2 [1] was 398 nM; in data set [2], 251 nM; in the data set with MCF7 [3] it was 295 nM; in data set [4], 3.98 nM; in [5], 912 nM; with MIA PaCa-2 [6], 69.2 nM. The IC50 with MIA PaCa-2 [7] was 158 nM; with MCF7 [8], 26.9 nM; with MCF7 [11], 31.6 nM; in the data set with MIA PaCa-2 [12] it was 23.4 nM; with MCF7 [13] it was 60.3 nM. Moreover, the “fold change (FC)” value in the data set with MCF7 [9] and in the data set with MIA PaCa-2 [10] was 2 in each case. Further, the Activity on Papain (Carica papaya) stood at 890 U/mg; in the data set listed under Bos taurus, 4340 U/mg.

(Values after ChEMBL document CHEMBL2169769, “Synthesis and biological characterization of protease-activated prodrugs of doxazolidine” (J Med Chem, 2012).)
